# Many of the other results were omitted from the sample, so hits are more common in it than they were.
# XBP1 UPR activ – activators of adaptive arm of unfolded protein response (XBP1); activation, % at 20 µM; 0.33% of 330,000 active; CHO-XBP1 luciferase reporter, IRE1-XBP1 UPR activation, luminescence; percent of tunicamycin response, DMSO as zero;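 active = versus positive control, 20 µM dose yields 30% or more activation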
#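 Material: CHO-XBP1 cells stably carrying IRE1-XBP1-driven luciferase reporter | Medium: F12 with 10% serum | Compound dosing: 20 µM single concentration, DMSO 1% | Incubation: Overnight seeding at 37 °C, 6 h compound treatment at 37 °C | Detection: Steady-Glo luminescence read | Read-out basis: % activation of reporter signal versus tunicamycin and DMSO controls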
# CHOP UPR activ – apoptotic UPR (CHOP) activation. CHO-CHOP luciferase reporter, luminescence; percent of tunicamycin response over DMSO baseline. activation, % at 10 µM. 0.34% of 330,000 active. AID 449763;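 active = at 10 µM dose, activation of 40% or more, normalized to positive control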
#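 System: CHO-CHOP luciferase reporter cell line | Buffer or medium: F12 medium containing 10% fetal bovine serum | Doses: One dose, 10 µM in 0.5% DMSO | Times: 6 h compound exposure at 37 °C after overnight seeding | Signal: Luciferase luminescence | Read-out: % activation vs tunicamycin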
# Beta2AR agonist – agonists of human beta-2 adrenergic receptor inducing internalization | P07550 | response, % (concentration not given with the values) | AID 504454 | Am2.2-beta2AR cells, FAP receptor internalization, flow cytometry | 0.43% of 340,000 active;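 active = response above a set limit, near 3 SD of response in nonfluorescent compounds, cut at about 42% in these data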
# Target sequence (P07550 whole entry, looked up): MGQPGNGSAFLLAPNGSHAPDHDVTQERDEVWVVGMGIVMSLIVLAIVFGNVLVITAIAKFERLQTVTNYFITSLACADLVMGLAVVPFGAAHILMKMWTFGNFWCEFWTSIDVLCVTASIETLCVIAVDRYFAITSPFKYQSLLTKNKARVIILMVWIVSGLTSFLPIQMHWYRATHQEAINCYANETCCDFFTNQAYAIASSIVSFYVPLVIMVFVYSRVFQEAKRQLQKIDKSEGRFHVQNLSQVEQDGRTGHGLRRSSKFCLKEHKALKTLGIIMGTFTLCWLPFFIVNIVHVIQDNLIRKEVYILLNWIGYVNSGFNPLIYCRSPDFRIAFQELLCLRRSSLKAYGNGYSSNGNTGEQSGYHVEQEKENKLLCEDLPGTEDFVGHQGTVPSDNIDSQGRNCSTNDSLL
# CHOP inh – inhibitors of CHOP induction in ER stress response; CHO-K1 CHOP-promoter luciferase, tunicamycin-induced, 15-18 h; inhibition, % at 10 µM; 3.8% of 220,000 active;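 active = compounds that reduced the stress-induced luciferase reporter signal by more than about 70% of percent inhibition, limit read from the data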
# VLA-4 inh – inhibition in a human VLA-4 binding assay | P13612 | VLA-4 expressing cells, ligand binding flow cytometry | inhibition, % (about 7 µM as worked out from the volumes in the protocol) | 0.2% of 330,000 active | AID 2557; in the data active = inhibition above about 50%
# CHOP confirm – confirmation of CHOP induction inhibitors; 45% of 2,100 active; AID 504437; inhibition, % at 10 µM; shares compounds with CHOP inh; CHO-CHOP promoter luciferase reporter, tunicamycin-induced, luminescence;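 active = mean of three repeat readings of reporter signal inhibition above a set limit, cut at about 70% in these data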
# Hits are given with their value; 0 = inactive; - = no result given.
SMILES,XBP1 UPR activ,CHOP UPR activ,Beta2AR agonist,CHOP inh,VLA-4 inh,CHOP confirm
Cn1c(-c2ccc(C(C)(C)C)cc2)n[nH]c1=S,0,0,0,0,0,-
O=C(Nc1ccc(F)cc1)Nc1ccc(N2CCCC2)c(S(=O)(=O)Nc2ccccc2Cl)c1,0,0,0,97,0,91
CC(C)(C)c1ccc(CN2N=Nc3ccccc3S2(=O)=O)cc1,0,0,0,108,0,124
Cc1ccc(C(=O)OCC(=O)c2cc(C)n(CC3CCCO3)c2C)cc1 (stereo not drawn),0,0,0,0,0,-
O=C(CC1C[C@H](C(=O)N2CCCCC2)[C@@]2(CCc3ccccc3)c3[nH]c4ccccc4c3CCN2C1=O)NCCc1ccccn1 (stereo partly drawn),-,-,0,-,-,-
O=C(NCc1ccco1)c1ccc(Cn2c(=O)c3ccccc3n(Cc3cccc(Cl)c3)c2=O)cc1,0,0,0,0,0,-
C=CCn1c(SCC(=O)c2[nH]c(C)c(C(=O)OCC)c2C)nc2scc(-c3ccc(OC)c(OC)c3)c2c1=O,-,-,0,106,0,0
c1ccc(OCCSc2nc3ccccc3o2)cc1,0,0,0,0,0,-
NC(=NC(=O)c1ccccc1)N1CCN(C(c2ccccc2)c2ccccc2)CC1,0,0,0,0,0,-
COc1ccc(OC)c(NC(=O)c2cc(-c3cc(Cl)ccc3O)n[nH]2)c1,0,0,0,103,0,0
N#Cc1ccc(-c2ccc(F)cc2)nc1Sc1ccc(F)cc1,0,0,0,0,0,-
CCC(c1nnnn1C1CCCCC1)N1CCN(C(=O)c2ccco2)CC1 (stereo not drawn),0,0,0,-,0,-
C=CCNC(=O)/C(C#N)=C\c1cc(Cl)c(O)c(OCC)c1,-,-,0,0,0,-
O=C(c1ccc(COc2ccc(Cl)cc2)o1)N1N=C(C(F)F)CC1(O)C(F)F (stereo not drawn),0,0,0,109,0,130
Cc1ccc(C(=O)N/C(N)=N/c2nc3ccccc3o2)cc1,0,0,0,0,0,-
Cc1ccc(C(C)C)c(OCc2ccc(C(=O)N/N=C/c3ccc(C(=O)O)cc3)cc2)c1,0,0,0,97,0,0
CCc1ccc(NC(=O)CSc2nnc(C)c(=O)n2N)cc1,0,0,0,-,0,-
CC(/C=C1\SC(=O)N(CCCC(=O)O)C1=O)=C\c1ccccc1,-,-,0,101,0,110
Cc1ccc(-c2cc(C(=O)NCc3cnn(C)c3)c3cc(Br)ccc3n2)cc1,0,0,0,101,0,0
CCCCCCn1c(N2CCC(C)CC2)nc2c1c(=O)[nH]c(=O)n2C,0,0,0,100,0,105
Cc1ccc(C(=O)N2C(=S)C(c3ccc(F)cc3)=NC23CCN(C)CC3)cc1,0,0,0,98,0,0
CC1=CC(=O)C=C(C)C1=NOC(=O)/C=C\c1ccccc1,0,0,0,101,0,0
OCCOCCn1c(C2CCCN2c2nc(-c3ccc(F)cc3)cs2)nc2cc(Cl)c(Cl)cc21 (stereo not drawn),0,0,0,-,0,-
FC(F)(F)c1cccc(NC(=S)N2CCN(c3cccc(C(F)(F)F)c3)CC2)c1,0,0,0,107,0,116
CCOC(=O)c1oc2ccc(/C=N/O)c(Cl)c2c1C,0,0,0,104,0,0
SMILES,XBP1 UPR activ,CHOP UPR activ,Beta2AR agonist,CHOP inh,VLA-4 inh,CHOP confirm
COCCn1c(=NC(=O)/C=C/c2ccccc2)sc2cc(NC(C)=O)ccc21,0,0,0,100,0,0
O=C(CN1CCN(c2ncc(C(F)(F)F)cc2Cl)CC1)NCCNc1ncc(C(F)(F)F)cc1Cl,0,0,0,101,0,106
O=C1CCc2cc(NS(=O)(=O)c3ccc([N+](=O)[O-])cc3)cc3c2N1CCC3,0,0,0,-,0,-
Cn1c(=O)[nH]c(=O)c2c1nc([N+](=O)[O-])n2Cc1ccccc1,0,0,67,106,0,121
O=C(CSc1ccc2nnc(-c3cccnc3)n2n1)Nc1ccccc1C(F)(F)F,0,0,0,-,0,-
c1ccc2c(c1)ncn2-c1ccc(-c2ccnc(-c3ccncc3)n2)cc1,0,0,0,99,0,0
CC(C)c1ccc(N(C(=O)CNC(=O)c2ccco2)C(C(=O)NC2CCCC2)c2ccncc2)cc1 (stereo not drawn),0,0,0,-,0,-
CCC(=O)N=c1sc2cc(F)cc(F)c2n1C,0,0,0,-,0,-
CCOC(=O)c1c(-c2ccc(C)cc2)csc1NC1=NS(=O)(=O)c2ccccc21,0,0,0,101,0,0
CCC(NC(=O)c1ccc2nc(Cc3ccc(OC)cc3)oc2c1)c1ccncc1 (stereo not drawn),0,0,0,-,0,-
O=C(Nc1ccccc1Cl)c1ccccc1Oc1ccc(C(F)(F)F)cc1[N+](=O)[O-],0,0,0,105,0,81
COc1ccccc1-c1c(C(F)(F)F)oc2cc(OCC(=O)Nc3ccccc3C(F)(F)F)ccc2c1=O,0,0,0,0,0,-
COc1cccc(/C=N/n2c(N)c(S(=O)(=O)c3cccs3)c3nc4ccccc4nc32)c1,0,0,0,0,0,-
CCOc1ccc(S(=O)(=O)N2CCC(C(=O)NC3CCCCC3)CC2)cc1,0,0,0,-,0,-
CC(C)(NC(=O)c1cc(Cl)c2ccccc2c1O)C(=O)O,0,0,0,0,0,-
O=C(/C=C/c1ccccc1Cl)c1ccc(O)cc1,0,0,0,0,0,-
CCc1ccc(/C=C2\SC(=S)N(CCCC(=O)Nc3ccccn3)C2=O)cc1,0,0,0,102,0,126
CCCCc1ccc(NC(=S)NCc2cccc(OC)c2)cc1,0,0,0,102,0,0
COc1ccccc1CCNC(=O)c1cc(-c2ccncc2)nc2ccc(Br)cc12,-,-,0,104,-,0
CC(C)(C)c1ccc(-c2n[nH]c(=S)n2C2CCCC2)cc1,0,0,0,107,0,121
CCn1c(=O)c(C(=O)NNS(=O)(=O)c2ccc(Br)cc2)c(O)c2ccccc21,0,0,0,105,0,0
COc1ccc(-c2cn(Cc3ccc(C(=O)c4ccccc4)cc3)nn2)cc1,0,0,-,-,0,-
Nc1cccc2c1C(=O)N(C(=O)/C=C/c1cccc(F)c1)C2=O,0,0,0,103,0,127
CCCCn1c(N2CCC(Cc3ccccc3)CC2)nc2c1c(=O)[nH]c(=O)n2C,0,0,0,97,0,103
Cc1ccc(-n2c(C)cc(C3N=C(N)Nc4nc5ccccc5n43)c2C)c(C)c1 (stereo not drawn),0,0,0,100,0,0
COc1ccc(/C=C2/SC(=S)N(CCCC(=O)Nc3ccc(O)cc3)C2=O)cc1,0,0,0,99,0,118
CCCCN(CCCC)c1nc2ccccc2nc1C(C#N)C(=O)NCCCOC (stereo not drawn),0,0,0,0,0,-
Fc1ccc(Oc2nc(-c3ccccc3)nnc2C(F)(F)F)cc1,0,0,0,0,0,-
Cn1c(=O)c([N+](=O)[O-])c(-n2ccnc2)c2ccccc21,0,0,0,103,0,0
COC/C=C/C1=CC2=CC(=O)C(C)(OC(=O)C3CCCC3)C(=O)C2=CO1 (stereo not drawn),0,0,0,99,0,0
